Converted amounts (≈) assume the structure as drawn. Some results are limits rather than exact numbers.

Holding throughout (assay type): functional
Holding throughout (conditions): read-out: ED50 (the source's name)

One experiment relates to KB. Briefly: Cytotoxicity against human KB cells. The procedure, abridged:
(§1)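 In vitro cytotoxicity against a tumor-cell panel. Panel: KB (nasopharyngeal carcinoma), A-549 (human lung carcinoma), HCT-8 (human colon adenocarcinoma), RPMI-7951 (human melanoma), TE-671 (human medulloblastoma) and P-388 (murine leukemia). The procedure follows published protocols.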

In a further experiment the test system is A549. Briefly: Cytotoxicity against human A549 cells. The procedure, abridged:
as §1

For the next experiment, the system named is RPMI-7951. Briefly: Cytotoxicity against human RPMI7951 cells. The procedure, abridged: as §1
The test system of the next experiment is TE-671. Briefly: Cytotoxicity against human TE671 cells. The gist of the method: as §1
The next experiment has as its system HCT-8. Briefly: Cytotoxicity against human HCT8 cells. The gist of the method:
as §1

The test system of a further experiment is P388. Briefly: Cytotoxicity against mouse P388 cells. The gist of the method: as §1

As for `CC(=O)OC[C@]12[C@H](OC(C)=O)[C@@H](O)[C@@H]3[C@@H](OC(C)=O)[C@@]14O[C@@]3(C)COC(=O)c1cccnc1[C@H](C)[C@H](C)C(=O)O[C@@H]([C@H](OC(=O)c1ccc(=O)n(C)c1)[C@@H]2OC(=O)c1ccccc1)[C@@]4(C)O` [EMARGINATINE F], the EC50 in the experiment on KB was 0.51 µg/mL (≈ 0.555 µM); in the experiment with A549 it was 5.5 µg/mL (≈ 5.99 µM); with RPMI-7951, less than 0.1 µg/mL; in the experiment with TE-671, 0.21 µg/mL (≈ 0.229 µM); with HCT-8, 1.29 µg/mL (≈ 1.4 µM); in the experiment with P388 it was 0.69 µg/mL (≈ 0.751 µM).

With `C/C=C(\C)C(=O)O[C@H]1[C@@H](OC(=O)c2ccc(=O)n(C)c2)[C@@H]2OC(=O)[C@@H](C)[C@@H](C)c3ncccc3C(=O)OC[C@]3(C)O[C@@]4([C@H](OC(C)=O)[C@H]3[C@@H](OC(C)=O)[C@@H](OC(C)=O)[C@]14COC(C)=O)[C@]2(C)O` [EMARGINATINE G], the EC50 in the experiment with KB, in the experiment with A549, with RPMI-7951, in the experiment on TE-671, in the experiment with HCT-8 and in the experiment with P388 was greater than 10 µg/mL each time.

These data come from ChEMBL document CHEMBL1149040, “Two new macrolide sesquiterpene pyridine alkaloids from Maytenus emarginata: emarginatine G and the cytotoxic emarginatine F” (1994).
